# According to ChEMBL document CHEMBL4689842, “EUbOPEN Chemogenomics Library wave 1” (2021):
# Values joined by “and” are separate entries in the source; they are usually repeats but may differ in a detail not shown here. Equal values may be shown once.
# Tested on: HEK-293T
# Experiment: Multiplex assay against HEK293T;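 on Population Tubulin-Different-Phenotype (%): share of the cells with healthy nuclei that show this phenotype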
# Format: toxicity, cell-based
# Settings: human, 1 µM, compound concentration 1 uM
# Summary of the method: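 Phenotypes for tubulin, mitochondrial mass and membrane permeability are expressed as per cents of healthy-nucleus cells. Cells were stained live at seeding with Hoechst33342, BioTracker Green Microtubule Cytoskeleton Dye, MitoTracker Red and Annexin V Alexa Fluor 680, then imaged after compound addition on a CQ1 microscope at 37°C and 5% CO2. Machine-learning gating in CellPathfinder separated Hoechst high-intensity objects from normal cells, divided normal cells by nuclear state (healthy, pyknosed, fragmented) and divided pyknosed cells into mitotic or apoptotic.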
smiles,measurement,setting,value
Cc1cc(C)c(-n2ccn3nc(-c4cccnc4)cc23)cc1NC(=O)c1cc(C#N)cc(S(F)(F)(F)(F)F)c1 [BAY-826],Population Apoptotic (%),"12 h, replicate 1",30%
same,Population Fragmented Nuclei (%),"12 h, replicate 1",14% and 17%
same,Population Healthy Nuclei (%),"12 h, replicate 1",56% and 57%
same,Population Hoechst High Intensity Objects (%),"12 h, replicate 1",14% and 13%
same,Population Membrane Permeable-Phenotype (%),"12 h, replicate 1",36% and 23%
same,Population Mitochondria Different-Phenotype (%),"12 h, replicate 1",25% and 17%
same,Population Mitotic Cells (%),"12 h, replicate 1",69%
same,Population Normal (%),"12 h, replicate 1",85% and 86%
same,Population Pyknosed Nuclei (%),"12 h, replicate 1",28% and 24%
same,Population Tubulin-Different-Phenotype (%),"12 h, replicate 1",93% and 58%
same,Total Cell Count,"12 h, replicate 1",624 and 510
same,Population Fragmented Nuclei (%),"12 h, replicate 2",4% and 6%
same,Population Healthy Nuclei (%),"12 h, replicate 2",75% and 83%
same,Population Hoechst High Intensity Objects (%),"12 h, replicate 2",3%
same,Population Membrane Permeable-Phenotype (%),"12 h, replicate 2",34% and 17%
same,Population Mitochondria Different-Phenotype (%),"12 h, replicate 2",32% and 19%
same,Population Mitotic Cells (%),"12 h, replicate 2",79% and 93%
same,Population Normal (%),"12 h, replicate 2",96%
same,Population Pyknosed Nuclei (%),"12 h, replicate 2",20% and 9%
same,Population Tubulin-Different-Phenotype (%),"12 h, replicate 2",98% and 82%
same,Total Cell Count,"12 h, replicate 2",1184 and 1372
same,Population Apoptotic (%),"24 h, replicate 1",35% and 25%
same,Population Fragmented Nuclei (%),"24 h, replicate 1",12% and 11%
same,Population Healthy Nuclei (%),"24 h, replicate 1",66% and 76%
same,Population Hoechst High Intensity Objects (%),"24 h, replicate 1",12% and 7%
same,Population Membrane Permeable-Phenotype (%),"24 h, replicate 1",33% and 20%
same,Population Mitochondria Different-Phenotype (%),"24 h, replicate 1",28% and 16%
same,Population Mitotic Cells (%),"24 h, replicate 1",64% and 75%
same,Population Normal (%),"24 h, replicate 1",87% and 92%
same,Population Pyknosed Nuclei (%),"24 h, replicate 1",20% and 12%
same,Population Tubulin-Different-Phenotype (%),"24 h, replicate 1",95% and 76%
same,Total Cell Count,"24 h, replicate 1",622 and 545
same,Population Apoptotic (%),"24 h, replicate 2",9% and 14%
same,Population Healthy Nuclei (%),"24 h, replicate 2",78% and 68%
same,Population Hoechst High Intensity Objects (%),"24 h, replicate 2",4%
same,Population Membrane Permeable-Phenotype (%),"24 h, replicate 2",22% and 17%
same,Population Mitotic Cells (%),"24 h, replicate 2",90% and 85%
same,Population Normal (%),"24 h, replicate 2",95%
same,Population Tubulin-Different-Phenotype (%),"24 h, replicate 2",87%
same,Total Cell Count,"24 h, replicate 2",2013 and 1166
